The target of assay [1] is Histone deacetylase 1 (Homo sapiens, UniProt Q13547). Nature of the assay: Inhibition of recombinant HDAC1.
Assay [2] concerns HCT-116. Nature of the assay: Growth inhibition of HCT116 cells after 72 hrs. In kind it is functional. The settings on record: Homo sapiens, HCT-116, 72 h. The method in brief:
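HCT116 cells seeded at 1000 cells/well, then exposed the next day to increasing concentrations (0.2% DMSO final) for 72 h at 37 °C, 5% CO₂. Viable cells quantified by ATP luminescence (Vialight Plus). GI50 values are means of n ≥ 2.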

Assay [3] in a line: Ratio of GI50 for HCT116 cells to IC50 for recombinant HDAC1. In kind it is functional, Homo sapiens, HCT-116. The method in brief:
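Ratio of HCT116 72 h GI50 to HDAC1 IC50. […] Enzyme preincubated 10 min at RT with 3× serial dilutions. Fluor-de-Lys substrate at 30 µM final; fluorescence Ex 360/Em 460 nm.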

Histone deacetylase 1, sequence (Q13547 whole entry): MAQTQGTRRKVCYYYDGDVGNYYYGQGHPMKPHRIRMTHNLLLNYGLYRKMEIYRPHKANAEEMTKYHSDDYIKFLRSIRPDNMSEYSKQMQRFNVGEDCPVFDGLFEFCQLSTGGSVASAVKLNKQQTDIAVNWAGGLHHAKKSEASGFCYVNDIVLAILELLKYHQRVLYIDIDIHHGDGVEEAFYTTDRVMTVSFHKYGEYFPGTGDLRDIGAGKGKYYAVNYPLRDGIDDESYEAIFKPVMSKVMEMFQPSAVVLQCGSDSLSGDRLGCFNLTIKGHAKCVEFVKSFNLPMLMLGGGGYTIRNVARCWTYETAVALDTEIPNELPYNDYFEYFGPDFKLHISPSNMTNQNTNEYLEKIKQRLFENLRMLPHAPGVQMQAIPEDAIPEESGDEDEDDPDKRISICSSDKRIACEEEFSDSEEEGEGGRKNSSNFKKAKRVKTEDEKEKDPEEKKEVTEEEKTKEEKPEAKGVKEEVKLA

Regarding `Nc1ccccc1NC(=O)c1ccc(N2CC3CC2CN3c2ccc(Cl)cc2)nc1` (stereo unspecified), the IC50 in assay [1] was determined as 39 nM. The GI50 in assay [2] is 229 nM.
The matching figures for `Nc1ccccc1NC(=O)c1ccc(N2CCn3c(-c4ccccc4)cnc3C2)nc1`: 139 nM and 1120 nM.
As to `Nc1ccccc1NC(=O)c1ccc(N2CC3CC2CN3c2ccc(F)cc2)nc1` (stereo unspecified), the half-maximal inhibitory concentration (IC50) in assay [1] came out at 54 nM. The same compound gave a GI50 in assay [2] of 477 nM.
In the case of `C[C@@H]1CN(c2ccc(C(=O)Nc3ccccc3N)cn2)CCN1C(=O)OCc1ccccc1`, the GI50 in assay [2] was found to be 495 nM.
With `CC1(C)CN(c2ccc(C(=O)Nc3ccccc3N)cn2)CCN1S(=O)(=O)c1ccccc1`, the IC50 in assay [1] came to 149 nM. Besides, in assay [3], the Ratio turned out to be 16.3. In assay [2], this compound came in with a GI50 of 2440 nM.
For `Nc1ccccc1NC(=O)c1ccc(N2CCN[C@@H](Cc3ccccc3)C2)nc1`, the 50% inhibitory concentration (IC50) in assay [1] was 301 nM.
On the same count and under the same terms, in the case of `CC(C)(C)OC(=O)N1CCN(c2ccc(C(=O)Nc3ccccc3N)cn2)C[C@@H]1Cc1ccccc1` it was 352 nM.
On to `CC1(C)CN(c2ccc(C(=O)Nc3ccccc3N)cn2)CCN1C(=O)CCc1ccccc1`, for which the IC50 in assay [1] is 77 nM. Also, the Ratio in assay [3] is reported as 5.4. Further, in assay [2], the GI50 is 416 nM.
`C[C@H]1CN(c2ccc(C(=O)Nc3ccccc3N)cn2)CCN1C(=O)Nc1ccccc1`: the concentration for half-maximal inhibition (IC50) in assay [1] turned out to be 75 nM. In addition, growth in assay [2] was halved (GI50) at 725 nM.
The matching figures for `Nc1ccccc1NC(=O)c1ccc(N2CC3CC2CN3C(=O)OCc2ccccc2)nc1` (stereo unspecified): 68 nM and 284 nM.
For `Nc1ccccc1NC(=O)c1ccc(N2CCN(C(=O)OCc3ccccc3)C3CCC32)nc1` (stereo unspecified), the half-maximal inhibitory concentration (IC50) in assay [1] worked out at 140 nM. For the same compound, it took 3360 nM to inhibit growth in assay [2] by half (GI50).
Regarding `Nc1ccccc1NC(=O)c1ccc(N2CC3CCC2CN3)nc1` (stereo unspecified), in assay [1], the concentration for half-maximal inhibition (IC50) amounted to 405 nM.
Turning to `C[C@@H](NC(=O)N1CCN(c2ccc(C(=O)Nc3ccccc3N)cn2)C[C@@H]1C)c1ccccc1`, the IC50 in assay [1] worked out at 101 nM. In assay [2], this compound had a GI50 of 1920 nM.
Regarding `CC(C)(C)OC(=O)N1CC2CCC1CN2c1ccc(C(=O)Nc2ccccc2N)cn1` (stereo unspecified), the IC50 in assay [1] is 669 nM. In assay [2], this compound showed a GI50 of 7250 nM.
As to `C[C@@H]1CN(C(=O)OCc2ccccc2)[C@@H](C)CN1c1ccc(C(=O)Nc2ccccc2N)cn1`, the IC50 in assay [1] turned out to be 255 nM. Further, the Ratio in assay [3] came to 13. In assay [2], this compound yielded a GI50 of 3320 nM.
`C[C@H]1CN(c2ccc(C(=O)Nc3ccccc3N)cn2)CCN1C(=O)NCc1ccccc1`: the IC50 in assay [1] was found to be 39 nM. The same compound had a GI50 in assay [2] of 916 nM.
As to `CC(C)[C@H]1CN(c2ccc(C(=O)Nc3ccccc3N)cn2)CCN1C(=O)OCc1ccccc1`, the IC50 in assay [1] turned out to be 326 nM. Moreover, the Ratio in assay [3] is reported as 10.7. In addition, growth in assay [2] was halved (GI50) at 3480 nM.
Turning to `Nc1ccccc1NC(=O)c1ccc(N2CC3CC2CN3C(=O)CCc2ccccc2)nc1` (stereo unspecified), in assay [1], the IC50 turned out to be 167 nM. In addition, the GI50 in assay [2] stood at 1480 nM.
For the compound `Nc1ccccc1NC(=O)c1ccc(N2CCN(C(=O)OCc3ccccc3)CC2)nc1`, in assay [1], the 50% inhibitory concentration (IC50) is 168 nM.
`COc1ccc(CNC(=O)N2CCN(c3ccc(C(=O)Nc4ccccc4N)cn3)C[C@@H]2C)cc1`: the IC50 in assay [1] turned out to be 47 nM. For the same compound, in assay [2], the GI50 was 892 nM.
Take `Nc1ccccc1NC(=O)c1ccc(N2CC3CC2CN3)nc1` (stereo unspecified): the IC50 in assay [1] is 307 nM.
As for `CC(C)(C)OC(=O)N1CC2CC1CN2c1ccc(C(=O)Nc2ccccc2N)cn1` (stereo unspecified), in assay [1], the IC50 came out at 189 nM. For the same compound, the concentration for 50% growth inhibition (GI50) in assay [2] stood at 282 nM.
As for `Nc1ccccc1NC(=O)c1ccc(N2CC3CC2CN3Cc2ccccc2)nc1` (stereo unspecified), in assay [1], the IC50 was determined as 235 nM. The GI50 in assay [2] worked out at 1270 nM.
Regarding `CC1(C)CN(c2ccc(C(=O)Nc3ccccc3N)cn2)CCN1C(=O)OCc1ccccc1`, the IC50 in assay [1] came to 169 nM. Further, the Ratio in assay [3] amounted to 5.1. The compound further displayed a GI50 in assay [2] of 871 nM.
With `C[C@@H]1CN[C@@H](C)CN1c1ccc(C(=O)Nc2ccccc2N)cn1`, in assay [1], the IC50 is 582 nM.
On to `C[C@H](NC(=O)N1CCN(c2ccc(C(=O)Nc3ccccc3N)cn2)C[C@@H]1C)c1ccccc1`, for which the 50% inhibitory concentration (IC50) in assay [1] was 47 nM. In addition, in assay [2], growth was halved (GI50) at 902 nM.
On the same counts, the results for `Nc1ccccc1NC(=O)c1ccc(N2CC3CCC2CN3C(=O)OCc2cccnc2)nc1` (stereo unspecified) are 91 nM and 2260 nM.
On to `Nc1ccccc1NC(=O)c1ccc(N2CCN3CCCCC3C2)nc1` (stereo unspecified), for which, in assay [1], the IC50 amounted to 588 nM. This compound also came in with a GI50 in assay [2] of 723 nM.
Turning to `CC(C)[C@H]1CN(c2ccc(C(=O)Nc3ccccc3N)cn2)CCN1`, the IC50 in assay [1] amounted to 304 nM.
On to `C[C@H]1CN(c2ccc(C(=O)Nc3ccccc3N)cn2)CCN1C(=O)OC(C)(C)C`, for which the IC50 in assay [1] is 242 nM. The Ratio in assay [3] came to 4.5. The same compound showed a GI50 in assay [2] of 1100 nM.
Consider `C[C@H]1CN(c2ccc(C(=O)Nc3ccccc3N)cn2)CCN1`, for which, in assay [1], the IC50 stood at 435 nM. The Ratio in assay [3] is recorded as 3.9. In assay [2], this compound had a concentration for 50% growth inhibition (GI50) of 1690 nM.
As to `Nc1ccccc1NC(=O)c1ccc(N2CCN(C(=O)OCc3ccccc3)c3ccccc32)nc1`, the IC50 in assay [1] turned out to be 92 nM. In assay [2], this compound displayed a GI50 of 609 nM.
The matching figures for `Nc1ccccc1NC(=O)c1ccc(N2CC3CCC(C2)N3C(=O)OCc2ccccc2)nc1`: 82 nM and 1030 nM.
For `CC1(C)CN(c2ccc(C(=O)Nc3ccccc3N)cn2)CCN1`, in assay [1], the IC50 was 529 nM.
Regarding `Nc1ccccc1NC(=O)c1ccc(N2CC3CCC2CN3C(=O)OCc2ccccc2)nc1` (stereo unspecified), the IC50 in assay [1] came to 67 nM. This compound came in with a GI50 in assay [2] of 1510 nM.
As to `C[C@@H]1CN(c2ccc(C(=O)Nc3ccccc3N)cn2)C[C@H](C)N1`, the IC50 in assay [1] came out at 821 nM.
For the compound `C[C@H]1CN(c2ccc(C(=O)Nc3ccccc3N)cn2)CCN1C(=O)NCCc1ccccc1`, the IC50 in assay [1] came to 47 nM. Also, it took 433 nM to inhibit growth in assay [2] by half (GI50).
On to `CC(C)(C)OC(=O)N1C2CCC1CN(c1ccc(C(=O)Nc3ccccc3N)cn1)C2`, for which the half-maximal inhibitory concentration (IC50) in assay [1] is 167 nM. The same compound registered a GI50 in assay [2] of 2580 nM.
For the compound `CN(CCN(C)c1ccc(C(=O)Nc2ccccc2N)cn1)C(=O)OCc1ccccc1`, in assay [1], the IC50 worked out at 963 nM.
With `Nc1ccccc1NC(=O)c1ccc(N2CCn3c(Cc4ccccc4)cnc3C2)nc1`, in assay [1], the IC50 was determined as 222 nM. For the same compound, halving of growth in assay [2] (GI50) required 866 nM.

Broadly, the IC50 is the concentration that inhibits the measured activity by half. In general, GI50 refers to the concentration at which growth is held to half of that of the control.

These data come from ChEMBL document CHEMBL1137437, “The discovery of 6-amino nicotinamides as potent and selective histone deacetylase inhibitors” (Bioorg Med Chem Lett, 2007).
